Results as given in ChEMBL document CHEMBL3813637, “Synthesis and Antiproliferative and Metabolic Evaluations of Novel Securinine Derivatives” (ACS Med Chem Lett, 2016).

How the values were obtained:
[1] = Antiproliferative activity against human HCT116 cells assessed as reduction in cell viability at 20 uM after 72 hrs by ATPlite assay; type: functional; settings: HCT-116, 72 h, read-out: GI
Method in brief: (§1)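 HCT-116 human colon cancer cells exposed to compound for 72 h at 20, 10 or 1 μM. Growth inhibition is expressed as percentage relative to nontreated cells.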

[2] = Antiproliferative activity against human HCT116 cells assessed as reduction in cell viability at 10 uM after 72 hrs by ATPlite assay; type: functional; settings: HCT-116, 72 h, read-out: GI; method in brief: as §1
[3] = Antiproliferative activity against human HCT116 cells assessed as reduction in cell viability at 1 uM after 72 hrs by ATPlite assay; type: functional; settings: HCT-116, 72 h, read-out: GI; method in brief: as §1
[4] = Antiproliferative activity against human HCT116 cells assessed as reduction in cell viability after 72 hrs by ATPlite assay; type: functional, cell-based; settings: HCT-116, 72 h
Method in brief: (§2)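 IC50 determined in human cancer cell lines (HCT-116, A-375 melanoma, HL-60, A-549). Camptothecin and etoposide served as reference compounds.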

A-375 = test: Antiproliferative activity against human A375 cells assessed as reduction in cell viability after 72 hrs by ATPlite assay; type: functional, cell-based; settings: A-375, 72 h; method in brief: as §2
A549 = test: Antiproliferative activity against human A549 cells assessed as reduction in cell viability after 72 hrs by ATPlite assay; type: functional, cell-based; settings: A549, 72 h
Method in brief: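 IC50 values were determined on a panel of four human cancer lines (HCT-116, A-549, HL-60, A-375), with camptothecin and etoposide as reference compounds.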

[5] = Antiproliferative activity against human HL60 cells assessed as reduction in cell viability after 72 hrs by ATPlite assay; type: functional, cell-based; settings: HL-60, 72 h; method in brief: as §2

## COc1cccc2c1C(=O)c1c(O)c3c(c(O)c1C2=O)C[C@@](O)(C(=O)CO)C[C@@H]3O[C@H]1C[C@H](N)[C@H](O)[C@H](C)O1 [DOXORUBICIN]
[1]
  inhibition of growth at 20 µM: 95.6%
[2]
  inhibition of growth at 10 µM: 94.3%
[3]
  inhibition of growth at 1 µM: 99.6%

## O=C1C=C2C(c3ccccc3)=C[C@@H]3C[C@@]2(O1)[C@H]1CCCCN31
[1]
  inhibition of growth at 20 µM: 24.1%
[2]
  inhibition of growth at 10 µM: 9.2%
[3]
  inhibition of growth at 1 µM: -3.8%

## CCCCCC#CC1=C[C@@H]2C[C@@]3(OC(=O)C=C13)[C@H]1CCCCN21
[1]
  inhibition of growth at 20 µM: 97.5%
[2]
  inhibition of growth at 10 µM: 96.6%
[3]
  inhibition of growth at 1 µM: 10.2%

## O=C1C=C2C(C#CC3C=CCCC3)=C[C@@H]3C[C@@]2(O1)[C@H]1CCCCN31 (stereo partly specified)
[1]
  inhibition of growth at 20 µM: 97.3%
[2]
  inhibition of growth at 10 µM: 98.1%
[3]
  inhibition of growth at 1 µM: 3.3%

## CC(C)(C)C#CC1=C[C@@H]2C[C@@]3(OC(=O)C=C13)[C@H]1CCCCN21
[1]
  inhibition of growth at 20 µM: 100%
[2]
  inhibition of growth at 10 µM: 98.8%
[3]
  inhibition of growth at 1 µM: 25.2%

## CC[C@@]1(O)C(=O)OCc2c1cc1n(c2=O)Cc2cc3ccccc3nc2-1 [CAMPTOTHECIN]
[4]
  IC50: 3 nM
A-375
  IC50: 13 nM
A549
  IC50: 9 nM
[5]
  IC50: 35 nM

## O=C1C=C2C(C#CC3CCCCC3)=C[C@@H]3C[C@@]2(O1)[C@H]1CCCCN31
[1]
  inhibition of growth at 20 µM: 100%
[2]
  inhibition of growth at 10 µM: 99.8%
[3]
  inhibition of growth at 1 µM: 49.3%

## CCCCC#CC1=C[C@@H]2C[C@@]3(OC(=O)C=C13)[C@H]1CCCCN21
[1]
  inhibition of growth at 20 µM: 99.5%
[2]
  inhibition of growth at 10 µM: 98.1%
[3]
  inhibition of growth at 1 µM: 7.6%

## COC(=O)c1ccc(C2=C[C@@H]3C[C@@]4(OC(=O)C=C24)[C@H]2CCCCN32)cc1
[1]
  inhibition of growth at 20 µM: 23.9%
[2]
  inhibition of growth at 10 µM: 10.5%
[3]
  inhibition of growth at 1 µM: -3.6%

## O=C1C=C2C(C#CC3CC3)=C[C@@H]3C[C@@]2(O1)[C@H]1CCCCN31
[1]
  inhibition of growth at 20 µM: 93.9%
[2]
  inhibition of growth at 10 µM: 94.8%
[3]
  inhibition of growth at 1 µM: 5.9%

## O=C1C=C2C(I)=C[C@@H]3C[C@@]2(O1)[C@H]1CCCCN31
[1]
  inhibition of growth at 20 µM: 100%
[2]
  inhibition of growth at 10 µM: 100%
[3]
  inhibition of growth at 1 µM: 80.9%

## CC(C)(C)OC(=O)NCCCC#CC1=C[C@@H]2C[C@@]3(OC(=O)C=C13)[C@H]1CCCCN21
[1]
  inhibition of growth at 20 µM: 99.9%
[2]
  inhibition of growth at 10 µM: 98.8%
[3]
  inhibition of growth at 1 µM: 60.1%

## CC(C)(O)C#CC1=C[C@@H]2C[C@@]3(OC(=O)C=C13)[C@H]1CCCCN21
[1]
  inhibition of growth at 20 µM: 97.7%
[2]
  inhibition of growth at 10 µM: 91.6%
[3]
  inhibition of growth at 1 µM: 10.3%

## O=C1C=C2C(C#CCO)=C[C@@H]3C[C@@]2(O1)[C@H]1CCCCN31
[1]
  inhibition of growth at 20 µM: 98.9%
[2]
  inhibition of growth at 10 µM: 94.9%
[3]
  inhibition of growth at 1 µM: 5%

## O=C1C=C2C(C#Cc3cccnc3)=C[C@@H]3C[C@@]2(O1)[C@H]1CCCCN31
[1]
  inhibition of growth at 20 µM: 100%
[2]
  inhibition of growth at 10 µM: 100%
[3]
  inhibition of growth at 1 µM: 96.4%
A-375
  IC50: 950 nM
A549
  IC50: 4400 nM
[5]
  IC50: > 10000 nM

## Cc1cccc(C2=C[C@@H]3C[C@@]4(OC(=O)C=C24)[C@H]2CCCCN32)c1
[1]
  inhibition of growth at 20 µM: 33.8%
[2]
  inhibition of growth at 10 µM: 15.6%
[3]
  inhibition of growth at 1 µM: 5.7%

## O=C1C=C2C(c3ccco3)=C[C@@H]3C[C@@]2(O1)[C@H]1CCCCN31
[1]
  inhibition of growth at 20 µM: 45.5%
[2]
  inhibition of growth at 10 µM: 23.8%
[3]
  inhibition of growth at 1 µM: 6%

## CC(C)(C)c1ccc(C2=C[C@@H]3C[C@@]4(OC(=O)C=C24)[C@H]2CCCCN32)cc1
[1]
  inhibition of growth at 20 µM: 30.6%
[2]
  inhibition of growth at 10 µM: 9.7%
[3]
  inhibition of growth at 1 µM: 0.9%

## O=C1C=C2C(C#Cc3ccc(N4CCCCC4)cc3)=C[C@@H]3C[C@@]2(O1)[C@H]1CCCCN31
[1]
  inhibition of growth at 20 µM: 100%
[2]
  inhibition of growth at 10 µM: 100%
[3]
  inhibition of growth at 1 µM: 98%

## O=C1C=C2C(c3ccc(C(F)(F)F)cc3)=C[C@@H]3C[C@@]2(O1)[C@H]1CCCCN31
[1]
  inhibition of growth at 20 µM: 80.4%
[2]
  inhibition of growth at 10 µM: 47.9%
[3]
  inhibition of growth at 1 µM: -1.5%

## COc1cc([C@@H]2c3cc4c(cc3[C@@H](O[C@@H]3O[C@@H]5CO[C@@H](C)O[C@H]5[C@H](O)[C@H]3O)[C@H]3COC(=O)[C@H]23)OCO4)cc(OC)c1O [ETOPOSIDE]
[4]
  IC50: > 10000 nM
[5]
  IC50: 860 nM

## CCN(CC)c1ccc(C#CC2=C[C@@H]3C[C@@]4(OC(=O)C=C24)[C@H]2CCCCN32)cc1
[1]
  inhibition of growth at 20 µM: 100%
[2]
  inhibition of growth at 10 µM: 100%
[3]
  inhibition of growth at 1 µM: 98.2%

## CC(C)(C)OC(=O)NC1CCC(C#CC2=C[C@@H]3C[C@@]4(OC(=O)C=C24)[C@H]2CCCCN32)CC1 (stereo partly specified)
[1]
  inhibition of growth at 20 µM: 100%
[2]
  inhibition of growth at 10 µM: 100%
[3]
  inhibition of growth at 1 µM: 93.4%

## Cc1ccc(C#CC2=C[C@@H]3C[C@@]4(OC(=O)C=C24)[C@H]2CCCCN32)cc1
[1]
  inhibition of growth at 20 µM: 100%
[2]
  inhibition of growth at 10 µM: 100%
[3]
  inhibition of growth at 1 µM: 64%
A-375
  IC50: 1750 nM
A549
  IC50: > 10000 nM
[5]
  IC50: > 10000 nM

## O=C1C=C2C(c3ccc(-c4ccccc4)cc3)=C[C@@H]3C[C@@]2(O1)[C@H]1CCCCN31
[1]
  inhibition of growth at 20 µM: 82.8%
[2]
  inhibition of growth at 10 µM: 52.6%
[3]
  inhibition of growth at 1 µM: 5.4%

## O=C1C=C2C(c3ccc(Br)cc3)=C[C@@H]3C[C@@]2(O1)[C@H]1CCCCN31
[1]
  inhibition of growth at 20 µM: 60.1%
[2]
  inhibition of growth at 10 µM: 23%
[3]
  inhibition of growth at 1 µM: -5.2%

## O=C1C=C2C(c3ccc(F)cc3)=C[C@@H]3C[C@@]2(O1)[C@H]1CCCCN31
[1]
  inhibition of growth at 20 µM: 24%
[2]
  inhibition of growth at 10 µM: 9.9%
[3]
  inhibition of growth at 1 µM: 2.1%

## O=Cc1ccc(C2=C[C@@H]3C[C@@]4(OC(=O)C=C24)[C@H]2CCCCN32)cc1
[1]
  inhibition of growth at 20 µM: 34.6%
[2]
  inhibition of growth at 10 µM: 9.5%
[3]
  inhibition of growth at 1 µM: -0.7%

## C[Si](C)(C)C#CC1=C[C@@H]2C[C@@]3(OC(=O)C=C13)[C@H]1CCCCN21
[1]
  inhibition of growth at 20 µM: 99.3%
[2]
  inhibition of growth at 10 µM: 99%
[3]
  inhibition of growth at 1 µM: 10.1%

## CC(C)(C)OC(=O)NCC#CC1=C[C@@H]2C[C@@]3(OC(=O)C=C13)[C@H]1CCCCN21
[4]
  IC50: 1660 nM
[1]
  inhibition of growth at 20 µM: 100%
[2]
  inhibition of growth at 10 µM: 100%
[3]
  inhibition of growth at 1 µM: 79.3%
A-375
  IC50: 360 nM
A549
  IC50: 2640 nM
[5]
  IC50: 5000 nM

## O=C1C=C2C(C#CCCCO)=C[C@@H]3C[C@@]2(O1)[C@H]1CCCCN31
[1]
  inhibition of growth at 20 µM: 96.9%
[2]
  inhibition of growth at 10 µM: 64.3%
[3]
  inhibition of growth at 1 µM: 5.9%

## O=C1C=C2C(C#Cc3ccc(F)cc3)=C[C@@H]3C[C@@]2(O1)[C@H]1CCCCN31
[4]
  IC50: 2470 nM
[1]
  inhibition of growth at 20 µM: 100%
[2]
  inhibition of growth at 10 µM: 99.9%
[3]
  inhibition of growth at 1 µM: 87.3%
A-375
  IC50: 2820 nM
A549
  IC50: 3990 nM
[5]
  IC50: > 10000 nM

## O=C1C=C2C(C#Cc3ccccc3C(F)(F)F)=C[C@@H]3C[C@@]2(O1)[C@H]1CCCCN31
[1]
  inhibition of growth at 20 µM: 100%
[2]
  inhibition of growth at 10 µM: 99.9%
[3]
  inhibition of growth at 1 µM: 55.8%

## Cc1ccc(C2=C[C@@H]3C[C@@]4(OC(=O)C=C24)[C@H]2CCCCN32)cc1
[1]
  inhibition of growth at 20 µM: 30%
[2]
  inhibition of growth at 10 µM: 11.7%
[3]
  inhibition of growth at 1 µM: 0.3%
